We go through 3 compounds from ChEMBL document CHEMBL3352485 (J Med Chem, 2014).

The target of series [1] is T1, KiSS-1 receptor (Homo sapiens, UniProt Q969F8). The series can be described thus: Agonist activity at human KISS1R transfected in CHO cells assessed as intracellular calcium flux after 24 hrs by functional FLIPR assay. The series is classed as cell-based. Put shortly:
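CHO cells stably expressing human KISS1R were seeded at 15 000 cells/mL, cultured 24 h, then loaded with fluo-3 for 1 h at 37 °C in HBSS/HEPES (pH 7.4) with probenecid and FBS. Cells were washed in HBSS with 2.5 mM probenecid. Peptides came from 1 mM DMSO stocks diluted in buffer containing probenecid, 0.2% BSA and 0.1% CHAPS. Fluorescence was recorded on FLIPR for 3 min; peak counts over 0–180 s gave agonist activity.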

Series [2] in a line: Mean residence time in Sprague-Dawley rat at 1 mg/kg, iv after 24 hrs by LC-MS/MS analysis. Format: ADME, organism-based. The note with it: in vivo. On the set-up: dose 1 mg/kg, route intravenous. Put shortly: (§1)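 Male Crl:CD(SD) rats (3 per group) got a single intravenous dose of 1 mg/kg. Blood was drawn at 5, 10, 15 and 30 min and at 1, 2, 4, 8 and 24 h. Plasma proteins were removed with 0.2% formic acid/methanol and acetonitrile, and the supernatant was treated with 0.4% formic acid. Peptide was quantified by LC-MS. Noncompartmental parameters were derived per rat, reported as mean ± SD (n = 3).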

A short description of series [3]: Volume of distribution at steady state in Sprague-Dawley rat at 1 mg/kg, iv after 24 hrs by LC-MS/MS analysis. Conditions: in vivo, read-out: Vdss. Format: ADME, organism-based. On the set-up: dose 1 mg/kg, route intravenous. Put shortly:
as §1

Series [4] is described as follows: AUC (0 to 24 hrs) in Sprague-Dawley rat at 1 mg/kg, sc after 24 hrs by LC-MS/MS analysis. Format: ADME, organism-based. On the set-up: time < 24 hr, dose 1 mg/kg, route subcutaneous. The note with it: plasma. Put shortly: (§2)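 Single subcutaneous dose of 1 mg/kg in male Crl:CD(SD) rats, n = 3 per group. Blood was sampled from 5 min to 24 h (5, 10, 15, 30 min; 1, 2, 4, 8, 24 h). Plasma was deproteinized with formic acid/methanol and acetonitrile, and peptide levels were measured by LC-MS. Noncompartmental analysis per animal gave Cmax, Tmax, AUC0-24h, MRT and BA; values are mean ± SD (n = 3).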

Series [5] in a line: C5min in Sprague-Dawley rat at 1 mg/kg, iv after 5 mins by LC-MS/MS analysis. Conditions: in vivo, read-out: Cmin.
The nature of series [6]: Stability of the compound in aqueous solution assessed as residual ratio at pH 7 up to 1 week by HPLC analysis relative to initial level. The series is classed as physicochemical. The essentials: (§3)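 Peptides in aqueous solution at pH 1.2 (JP1, containing 10% acetonitrile), 3, 5 or 7 were kept in the dark at 37 °C for up to 2 weeks. Peptide remaining was quantified from HPLC peak area, with detection at 230–280 nm. The residual ratio (stability index) was expressed relative to the time-0 amount, taken as 100%.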

Series [7] is described as follows: Stability of the compound in aqueous solution assessed as residual ratio at pH 7 up to 2 weeks by HPLC analysis relative to initial level. Format: physicochemical. Put shortly: as §3
Series [8] is described as follows: AUC (0 to 24 hrs) in Sprague-Dawley rat at 1 mg/kg, iv after 24 hrs by LC-MS/MS analysis. On the set-up: time < 24 hr, dose 1 mg/kg, route intravenous. Format: ADME, organism-based. The note with it: plasma. The essentials: as §1
Series [9] in a line: Cmax in Sprague-Dawley rat at 1 mg/kg, sc after 24 hrs by LC-MS/MS analysis. Conditions: in vivo. The series is classed as ADME, organism-based. On the set-up: dose 1 mg/kg, route subcutaneous. Put shortly: as §2
Series [10] can be described thus: Stability of the compound in aqueous solution assessed as residual ratio at pH 5 up to 1 week by HPLC analysis relative to initial level. The series is classed as physicochemical. Put shortly:
as §3

A short description of series [11]: Mean residence time in Sprague-Dawley rat at 1 mg/kg, sc after 24 hrs by LC-MS/MS analysis. Format: ADME, organism-based. On the set-up: dose 1 mg/kg, route subcutaneous. Conditions: in vivo. Put shortly:
as §2

Series [12] deals with Rattus norvegicus. The series can be described thus: Testosterone-suppressive activity in Crl:CD(SD) rat assessed as number of animal with plasma testosterone level below the limit of detection at 0.1 nmol/hr, sc through osmotic pumps measured after 6 days by RIA. The series is classed as functional. Put shortly:
(§4)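 Peptide was dissolved in distilled water or 50% DMSO as 0.1–2 mM pump solutions and delivered by ALZET osmotic pumps implanted subcutaneously in the back of 9-week-old male Crl:CD(SD) rats (n = 5) under ether. Controls received distilled-water pumps. After 6 days, rats were decapitated and plasma was recovered with aprotinin/EDTA. Testosterone was measured by RIA, and the number of rats below the detection limit (0.04 ng/mL) was counted.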

The nature of series [13]: Stability of the compound in aqueous solution assessed as residual ratio at pH 3 up to 1 week by HPLC analysis relative to initial level. Format: physicochemical. Put shortly: as §3
For series [14], the system named is Rattus norvegicus. The series can be described thus: Testosterone-suppressive activity in Crl:CD(SD) rat assessed as number of animal with plasma testosterone level below the limit of detection at 2 nmol/hr, sc through osmotic pumps measured after 6 days by RIA. Format: functional. The essentials:
as §4

Series [15] has as its system Rattus norvegicus. The experiment in a line: Testosterone-suppressive activity in Crl:CD(SD) rat assessed as number of animal with plasma testosterone level below the limit of detection at 0.3 nmol/hr, sc through osmotic pumps measured after 6 days by RIA. The series is classed as functional. Put shortly:
as §4

Series [16] can be described thus: Stability of the compound in aqueous solution assessed as residual ratio at pH 5 up to 2 weeks by HPLC analysis relative to initial level. Format: physicochemical. The essentials: as §3
Series [17] is described as follows: Total clearance in Sprague-Dawley rat at 1 mg/kg, iv after 24 hrs by LC-MS/MS analysis. Format: ADME, organism-based. Also noted: dose 1 mg/kg, route intravenous. Conditions: in vivo. The essentials:
as §1

A short description of series [18]: Bioavailability in Sprague-Dawley rat at 1 mg/kg, sc after 24 hrs by LC-MS/MS analysis. The series is classed as ADME, organism-based. Conditions: in vivo. The essentials:
as §2

The target of series [19] is T2, KiSS-1 receptor (Rattus norvegicus, UniProt Q924U1). The experiment in a line: Agonist activity at rat KISS1R transfected in CHO cells assessed as intracellular calcium flux after 24 hrs by functional FLIPR assay. The series is classed as cell-based.
Series [20] can be described thus: Stability of the compound in aqueous solution (JP1) assessed as residual ratio at pH 1.2 up to 1 week by HPLC analysis relative to initial level. The series is classed as physicochemical. Put shortly: as §3
The nature of series [21]: Tmax in Sprague-Dawley rat at 1 mg/kg, sc after 24 hrs by LC-MS/MS analysis. Also noted: dose 1 mg/kg, route subcutaneous. Conditions: in vivo. Format: ADME, organism-based. The essentials:
as §2

Series [22] deals with T1, KiSS-1 receptor. The experiment in a line: Displacement of radioligand from human KISS1R transfected in CHO cells. The series is classed as cell-based. Put shortly: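 Binding used membrane fractions prepared from CHO cells expressing recombinant human KISS1R.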
Series [23] in a line: Stability of the compound in aqueous solution (JP1) assessed as residual ratio at pH 1.2 up to 2 weeks by HPLC analysis relative to initial level. Format: physicochemical. Put shortly: as §3
Series [24] concerns Rattus norvegicus. The series can be described thus: Testosterone-suppressive activity in Crl:CD(SD) rat assessed as number of animal with plasma testosterone level below the limit of detection at 0.5 nmol/hr, sc through osmotic pumps measured after 6 days by RIA. Format: functional. The essentials:
as §4

A short description of series [25]: Stability of the compound in aqueous solution assessed as residual ratio at pH 3 up to 2 weeks by HPLC analysis relative to initial level. The series is classed as physicochemical. Put shortly:
as §3

Series [26] deals with T2, KiSS-1 receptor. The series can be described thus: Displacement of radioligand from rat KISS1R transfected in CHO cells. The series is classed as cell-based.
Series [27] deals with Rattus norvegicus. The experiment in a line: Testosterone-suppressive activity in Crl:CD(SD) rat assessed as number of animal with plasma testosterone level below the limit of detection […], sc through osmotic pumps measured after 6 days by RIA. Format: functional.

T1 sequence (Q969F8 whole entry): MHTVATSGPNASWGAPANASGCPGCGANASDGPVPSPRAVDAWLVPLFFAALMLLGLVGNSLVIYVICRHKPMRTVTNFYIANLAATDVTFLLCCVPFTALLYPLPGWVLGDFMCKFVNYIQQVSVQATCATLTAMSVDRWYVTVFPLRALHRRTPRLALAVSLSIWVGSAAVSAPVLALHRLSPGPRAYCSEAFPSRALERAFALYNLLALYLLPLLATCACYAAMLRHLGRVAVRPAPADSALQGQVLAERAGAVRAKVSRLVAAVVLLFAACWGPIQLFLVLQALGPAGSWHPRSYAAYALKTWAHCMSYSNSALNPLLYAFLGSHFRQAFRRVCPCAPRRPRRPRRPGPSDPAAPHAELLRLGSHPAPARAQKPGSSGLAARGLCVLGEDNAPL
T2 sequence (Q924U1 whole entry): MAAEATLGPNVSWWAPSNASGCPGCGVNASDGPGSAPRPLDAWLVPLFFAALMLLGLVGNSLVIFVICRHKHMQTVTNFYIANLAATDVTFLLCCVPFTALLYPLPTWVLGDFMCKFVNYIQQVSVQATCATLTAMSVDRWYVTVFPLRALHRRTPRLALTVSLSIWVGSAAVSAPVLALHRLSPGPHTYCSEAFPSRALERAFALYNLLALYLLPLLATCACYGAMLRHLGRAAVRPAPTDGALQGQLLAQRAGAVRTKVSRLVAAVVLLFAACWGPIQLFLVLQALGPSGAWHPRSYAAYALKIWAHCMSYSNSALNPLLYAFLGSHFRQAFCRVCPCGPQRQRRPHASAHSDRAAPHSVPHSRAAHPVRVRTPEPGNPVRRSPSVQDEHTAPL

With `CNC(=N)NCCC[C@H](NC(=O)[C@H](CC(C)C)NC(=O)NNC(=O)[C@H](Cc1ccccc1)NC(=O)[C@@H](NC(=O)[C@H](CC(N)=O)NC(=O)[C@@H](Cc1c[nH]c2ccccc12)NC(=O)[C@H](N)Cc1ccc(O)cc1)[C@@H](C)O)C(=O)N[C@@H](Cc1c[nH]c2ccccc12)C(N)=O`, the EC50 came to 1 nM in series [1] and 4.1 nM in [19]. Also, the MRT came out at 43.8 min in [2] and 52.8 min in series [11]. In addition, the Vd in series [3] turned out to be 1.46 L/kg. Also, the exposure AUC(0-t) at 24 h in series [4] turned out to be 46 ng·h/mL; in series [8], 503 ng·h/mL. The concentration at 5 min in series [5] stood at 1440 ng/mL. The amount remaining at 168 h was 84.9% in series [6], 98.8% in series [10], 98.7% in series [13] and 64.9% in [20]. Besides, the share remaining at 336 h in [7] is 72.8%; in series [16] it was 96.5%; in series [23], 39.1%; in series [25], 98.2%. In addition, the Cmax in series [9] turned out to be 47 ng/mL. The Activity was 0 rats (n = 5) in [12], 100% in series [14], 60% in [15] and 60% in series [24]. For the same compound, the clearance in [17] was 33.3 mL/min/kg. Moreover, the bioavailability in series [18] is 9.2%. Moreover, the Tmax in series [21] is 11.4 min. In series [22], this compound yielded a Ki of 0.036 nM.

For the compound `CNC(=N)NCCC[C@H](NC(=O)[C@H](CC(C)C)NC(=O)NNC(=O)[C@H](Cc1ccccc1)NC(=O)[C@H](CO)NC(=O)[C@H](CC(N)=O)NC(=O)[C@@H](Cc1c[nH]c2ccccc12)NC(=O)[C@H](N)Cc1ccc(O)cc1)C(=O)N[C@@H](Cc1c[nH]c2ccccc12)C(N)=O`, the EC50 in series [1] was determined as 0.51 nM; in [19] it was 2.3 nM. In addition, the share remaining at 168 h in series [6] stood at 56.5%; in series [10] it was 96%; in [13], 98.2%; in series [20], 60.8%. Further, the amount remaining at 336 h in series [7] is 28%; in series [16], 90.8%; in [23], 33.4%; in series [25], 97.1%. For the same compound, the Activity is given as 0 rats (n = 5) in series [12], 40% in series [15] and 80% in [24]. Further, the Ki stood at 0.077 nM in [26] and 0.037 nM in series [22].

Take `CNC(=N)NCCC[C@H](NC(=O)[C@H](CC(C)C)NC(=O)NNC(=O)[C@H](Cc1ccccc1)NC(=O)[C@@H](NC(=O)[C@H](CC(N)=O)NC(=O)[C@@H](Cc1c[nH]c2ccccc12)NC(=O)CCc1ccc(O)cc1)[C@@H](C)O)C(=O)N[C@@H](Cc1c[nH]c2ccccc12)C(N)=O`: the EC50 in [1] came to 0.3 nM; in series [19], 1.1 nM. For the same compound, the Activity is 100% in [12] and 0 animals in series [27]. The compound further displayed a Ki in series [22] of 0.039 nM.
